Experimental data from ChEMBL document CHEMBL1143811, “Bis-acridines as lead antiparasitic agents: structure-activity analysis of a discrete compound library in vitro” (Antimicrob Agents Chemother, 2007).
≈ marks a conversion by molar mass, not a printed value. Calls of active or inactive are those of the source. The calls are words filed in the database; no cut-off is given here.

Tests used:
HL-60 = assay: (§1) Cytotoxicity against human HL60 cells; type: cell-based; settings: Homo sapiens, HL-60
Procedure, shortened: (§2)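 Bloodstream-form T. b. brucei in Baltz medium (~10^4/ml) and HL-60 cells in RPMI 1640 (~10^5/ml), both with 16.7% FBS, were exposed 48 h at 37°C in 5% CO2 to compound up to 10 µM in 1% final DMSO. Live cells were hemocytometer-counted, by motility (trypanosomes) or trypan blue exclusion (HL-60). EC50 was taken by regression versus DMSO cultures from three experiments. MIC was the lowest fully lethal concentration, judged microscopically.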

[1] = as §1; type: cell-based, HL-60; settings: human, HL-60 cells; read-out: MIC; procedure, shortened: as §2
Plasmodium falciparum [2] = assay: Antimicrobial activity against chloroquine-resistant Plasmodium falciparum W2 after 72 hrs; type: functional, organism-based; settings: W2, 72 h
Entamoeba histolytica = assay: Antimicrobial activity against Entamoeba histolytica HM1 IMSS trophozoites after 48 hrs; type: functional, organism-based; settings: 60 h, in the assay text read “60 hrs” for “48 hrs”
Procedure, shortened: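 Trophozoites were grown axenically in TYI-S-33 with 10% bovine adult serum and seeded at ~10^4 cells/well. Compound (range up to 10 µM) was added to 48-h log-phase cultures, then incubated 60 h at 37°C under anaerobic conditions. Viability was read by CellTiter-Glo luminescence. EC50 came from quadruplicate wells in two independent experiments.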

[3] = Selectivity index, ratio of EC50 for HL60 cells to EC50 for Trypanosoma brucei brucei clone 427-221a; type: functional, HL-60; procedure, shortened: as §2
Trichomonas vaginalis = assay: Antimicrobial activity against Trichomonas vaginalis G3 assessed as parasite death at 10 uM after 24 hrs; type: functional
Procedure, shortened: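 G3 strain grown in Diamond's medium at 37°C. Assay culture set up as 0.5 ml dense culture diluted into 5.0 ml complete medium. Compound at a final 10 µM for 24 h at 37°C. Motile cells counted by hemocytometer. Result is percent dead parasites relative to DMSO-treated cultures, from five separate experiments. Controls were untreated, DMSO and metronidazole.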

MRC5 = assay: Toxicity against human MRC5 cells at 3.13 uM; type: cell-based; settings: mrc5, 3.13 µM
[4] = test system: Trypanosoma brucei brucei; assay: Antimicrobial activity against Trypanosoma brucei brucei clone 427-221a after 48 hrs; type: functional, organism-based; procedure, shortened: as §2
Plasmodium falciparum [5] = assay: Antimalarial activity against chloroquine-resistant Plasmodium falciparum FcB1R after 72 hrs; type: functional, organism-based
Leishmania major = assay: Antileishmanial activity against Leishmania major MHOM/IL/81/FE/BNI amastigotes after 48 hrs at 1 uM; type: functional, organism-based
Procedure, shortened: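 Peritoneal macrophages from BALB/c mice (6-8 wk) adhered 2 h at 37°C, infected 24 h with stationary-phase L. major promastigotes at 10:1 parasite:macrophage, washed, then exposed 48 h to compound at 0.0001 to 10 µM. Intracellular amastigotes stained with acridine orange/ethidium bromide and counted by fluorescence microscopy; percent amastigotes cleared versus DMSO-treated cultures; three repeats.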

Plasmodium falciparum [6] = assay: Antimicrobial activity against chloroquine-sensitive Plasmodium falciparum 3D7 after 72 hrs; type: functional, organism-based; settings: 3D7, 72 h
[7] = Cytotoxicity against BALB/c mouse peritoneal macrophages at 10 uM after 48 hrs hrs; type: cell-based; settings: macrophage
Leishmania donovani = assay: Antileishmanial activity against Leishmania donovani MHOM/SD/00/1S-2D promastigotes assessed as parasite death at 10 uM after 72 hrs; type: functional
Procedure, shortened: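 Promastigotes seeded at 1.5 x 10^5 cells/ml in medium 199 with 10% heat-inactivated FBS. Compound added at a final 10 µM, in triplicate, in sealed flasks at 27°C for up to 7 days. Aliquots taken daily and viability read by CellTiter-Glo luminescence. Result given as percent reduction in viability relative to DMSO-treated cultures. Controls were K11777 or amphotericin B at 10 µM.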

[8] = Selectivity index, ratio of MIC for HL60 cells to MIC for Trypanosoma brucei brucei clone 427-221a; type: functional, HL-60; procedure, shortened: as §2
[9] = test system: Trypanosoma brucei brucei; assay: Antimicrobial activity against Trypanosoma brucei brucei clone 427-221a at 1.56 uM; type: functional
Schistosoma mansoni = assay: Antimicrobial activity against Schistosoma mansoni assessed as worm vitality at 6 uM after 4 hrs; type: functional, organism-based
Procedure, shortened: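 20-day-old worms were obtained by perfusion of BALB/c mice infected with 200 cercariae. About 20 worms/well were kept in Basch 169 with 10% bovine calf serum, preincubated 24 h at 37°C in 5% CO2, then exposed to 1, 3 or 6 µM. Vitality (feeding, flexing, gut peristalsis; death = nonmotile, shrunken, dark) was scored at 4 and 18 h in two experiments.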

| SMILES | EC50 (HL-60) | MCC [1] | EC50 (Plasmodium falciparum [2]) | EC50 (Entamoeba histolytica) | Ratio EC50 [3] | Activity (Trichomonas vaginalis) | Activity (MRC5) | EC50 [4] | MIC [4] | EC50 (Plasmodium falciparum [5]) | Activity (Leishmania major) | EC50 (Plasmodium falciparum [6]) | Activity [7] | Activity (Leishmania donovani) | Ratio [8] | Activity [9] | Activity (Schistosoma mansoni) |
| --- | --- | --- | --- | --- | --- | --- | --- | --- | --- | --- | --- | --- | --- | --- | --- | --- | --- |
| COc1ccc2nc3cc(Cl)ccc3c(NCCCCCCCCNc3c4ccc(Cl)cc4nc4ccc(OC)cc34)c2c1 | 1650 nM | 10 µM | 124 nM | 500 nM | 191 | 100% | 20% | 8.6 nM | 1 µM (≈ 0.628 µg/mL) | 19 nM | inactive | 115 nM | Toxic | 99% | 10 | 100% | – |
| C[C@@H]1[C@H](O)[C@@H](C)/C=C/C=C/C=C/C=C/C=C/C=C/C=C/[C@H](O[C@@H]2O[C@H](C)[C@@H](O)[C@H](N)[C@@H]2O)C[C@@H]2O[C@](O)(C[C@@H](O)C[C@@H](O)[C@H](O)CC[C@@H](O)C[C@@H](O)CC(=O)O[C@H]1C)C[C@H](O)[C@H]2C(=O)O [AMPHOTERICIN B] | – | – | – | – | – | – | – | – | – | – | – | – | – | 100% | – | – | – |
| Nc1nc(N)nc(Nc2ccc([As]3SCC(CO)S3)cc2)n1 (stereo not given) [MELARSOPROL] | 4270 nM | 100 µM | – | – | 267 | – | – | 16 nM | 0.1 µM | – | – | – | – | – | >1000 | – | – |
| COc1ccc2nc3cc(Cl)ccc3c(NCCNCCNc3c4ccc(Cl)cc4nc4ccc(OC)cc34)c2c1 | 9470 nM | > 10 µM | 791 nM | 5000 nM | 43 | 0% | 100% | 218 nM | 10 µM (≈ 5.87 µg/mL) | 63 nM | inactive | 618 nM | Toxic | 47% | >1 | 100% | – |
| CCN(CC)CCCC(C)Nc1ccnc2cc(Cl)ccc12 (stereo not given) [CHLOROQUINE] | – | – | 293 nM | – | – | – | – | – | – | – | – | 10 nM | – | – | – | – | – |
| CCCN(CCCCNc1c2ccc(Cl)cc2nc2ccc(OC)cc12)CCCNc1c2ccc(Cl)cc2nc2ccc(OC)cc12 | 491 nM | 10 µM | 319 nM | 5000 nM | 348 | 90% | – | 1.4 nM | 1 µM (≈ 0.671 µg/mL) | – | inactive | 120 nM | Toxic | 99% | 10 | – | – |
| COc1ccc2nc3cc(Cl)ccc3c(NCCCN3CCN(CCCNc4c5ccc(Cl)cc5nc5ccc(OC)cc45)CC3)c2c1 | 1480 nM | 10 µM | 112 nM | 5000 nM | 836 | 10% | 0% | 1.8 nM | 0.1 µM (≈ 0.0684 µg/mL) | 17 nM | inactive | 64 nM | Toxic | 46% | 100 | 60% | – |
| COc1ccc2nc3cc(Cl)ccc3c(NCCCCCCCCNc3c4ccc(Cl)cc4nc4ccc(OC)nc34)c2n1 | 26300 nM | > 10 µM | 69 nM | 5000 nM | 859 | 59% | – | 31 nM | 1 µM (≈ 0.63 µg/mL) | – | inactive | 62 nM | Toxic | 42% | >10 | – | – |
| COc1ccc2nc3cc(Cl)ccc3c(NCCCCNCCCNc3c4ccc(Cl)cc4nc4ccc(OC)nc34)c2n1 | 119 nM | 7 µM | 34 nM | 500 nM | 86 | 85% | – | 1.4 nM | 0.1 µM (≈ 0.0631 µg/mL) | – | inactive | 29 nM | Toxic | 99% | 70 | – | Active |
| COc1ccc2nc3cc(Cl)ccc3c(NCCCCCCCCCCNc3c4ccc(Cl)cc4nc4ccc(OC)cc34)c2c1 | 3140 nM | 10 µM | 116 nM | 500 nM | 125 | 100% | 0% | 25 nM | 1 µM (≈ 0.656 µg/mL) | 57 nM | inactive | 95 nM | Toxic | 96% | 10 | 100% | – |
| COc1ccc2nc3cc(Cl)ccc3c(NCCCCN(CCCNc3c4ccc(Cl)cc4nc4ccc(OC)cc34)C(=O)CNC(=O)[C@H](C)NC(=O)OC(C)(C)C)c2c1 | 270 nM | 10 µM | 341 nM | 5000 nM | 111 | 53% | – | 2.4 nM | 1 µM (≈ 0.857 µg/mL) | – | inactive | 314 nM | Toxic | 37% | 10 | – | – |
| O=C(C1CCCCC1)N1CC(=O)N2CCc3ccccc3C2C1 (stereo not given) | – | – | – | – | – | – | – | – | – | – | – | – | – | – | – | – | Active |
| CCN(CC)CCCC(C)Nc1c2ccc(Cl)cc2nc2ccc(OC)cc12 (stereo not given) [QUINACRINE] | – | – | 33 nM | – | – | – | – | – | – | – | – | 11 nM | – | – | – | – | – |
| COc1ccc2nc3cc(Cl)ccc3c(NCCCCN(CCCNc3c4ccc(Cl)cc4nc4ccc(OC)cc34)C(=O)[C@H](C)NC(=O)OC(C)(C)C)c2c1 | 1650 nM | 10 µM | 629 nM | 5000 nM | 469 | 95% | 0% | 3.5 nM | 1 µM (≈ 0.8 µg/mL) | 330 nM | inactive | 598 nM | Toxic | 49% | 10 | 100% | – |
